Experimental data published in ChEMBL document CHEMBL1671803, “Synthesis and evaluation of 11C-labeled imidazo[2,1-b]benzothiazoles (IBTs) as PET tracers for imaging β-amyloid plaques in Alzheimer's disease” (J Med Chem, 2011).
Active and inactive are the calls of the source. No cut-off for these calls is given here.

Tests used:
[1] = molecular target: T1, Amyloid-beta precursor protein (Homo sapiens, UniProt P05067); assay: Displacement of [3H]PiB from human amyloid beta (1-40) at 100 nM after 180 mins by liquid scintillation counter
[2] = molecular target: T1, Amyloid-beta precursor protein; assay: Displacement of [3H]PiB from human amyloid beta (1-42) at 100 nM after 180 mins by liquid scintillation counter
[3] = Drug uptake in Balb-C mouse blood assessed as compound remaining after 10 mins at 4-6 MBq by gamma counting; assay type: ADME, tissue-based; settings: read-out: Drug uptake
Summary of the method: (§1)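 Normal Balb-C mice received an iv [11C]-labeled tracer. HPLC analysis of blood and brain homogenates was done at 10 and 30 min post-injection to give percent intact tracer (n=3).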

[4] = Drug uptake in Balb-C mouse brain assessed as compound remaining at 4-6 MBq after 10 mins by gamma counting; assay type: ADME, tissue-based; settings: read-out: Drug uptake; summary of the method: as §1
Brain [5] = assay: Drug uptake in Balb-C mouse brain at 4-6 MBq after 5 mins by gamma counting; assay type: ADME, tissue-based; settings: in vivo
Summary of the method: (§2)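 Normal male Balb-C mice were given an iv [11C]-labeled compound. Brain uptake was measured as %ID/g at 5 and 30 min post-injection (n=5). Clearance is expressed as the 5 min/30 min %ID/g ratio.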

[6] = Drug uptake in Balb-C mouse brain assessed as compound remaining at 4-6 MBq after 30 mins by gamma counting; assay type: ADME, tissue-based; settings: read-out: Drug uptake; summary of the method: as §1
[7] = Drug uptake in Balb-C mouse blood assessed as compound remaining at 4-6 MBq after 30 mins by gamma counting; assay type: ADME, tissue-based; settings: read-out: Drug uptake; summary of the method: as §1
[8] = Octanol-phosphate buffered saline partition coefficient, log P of the compound at pH 7.4; assay type: physicochemical
Brain [9] = assay: Drug uptake in Balb-C mouse brain at 4-6 MBq after 30 mins by gamma counting; assay type: ADME, tissue-based; settings: in vivo, 0.5 h; summary of the method: as §2
Brain [10] = assay: Drug uptake in Balb-C mouse brain at 4-6 MBq by gamma counting; settings: in vivo
Mus musculus [11] = assay: Binding affinity to amyloid beta in telencephalon region in APP/PS1 transgenic C57BL6/J mouse alzheimer's disease model at 50.2 MBq, iv after 5 to 30 mins by micro PET examination relative to control; assay type: functional, organism-based; settings: 50.2 M, tested as the 11C-labelled form
Summary of the method: (§3)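 APP/PS1 (ARTE10) homozygous female mice, 22 months old, with age- and gender-matched C57BL6/J female controls (two each). A single tail-vein bolus of [11C]5 mixed with [3H]1a (7.2 MBq) was given. Readouts were telencephalon/cerebellum ratios from three sources: μPET/CT coregistered to an MRI template (summed 20-30 min), dual-label digital autoradiography of 12 μm sections, and regional biodistribution, all at 30 min p.i.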

Mus musculus [12] = assay: Binding affinity to amyloid beta in telencephalon region in iv dosed APP/PS1 transgenic C57BL6/J mouse alzheimer's disease model after 5 to 30 mins by autoradiography analysis relative to control; assay type: functional, organism-based; summary of the method: as §3
Mus musculus [13] = assay: Binding affinity to amyloid beta in telencephalon region in APP/PS1 transgenic C57BL6/J mouse alzheimer's disease model at 50.2 MBq, iv after 5 to 30 mins by autoradiography analysis relative to control; assay type: functional, organism-based; settings: 50.2 M, tested as the 11C-labelled form; summary of the method: as §3
Mus musculus [14] = assay: Binding affinity to amyloid beta in cerebellum region in APP/PS1 transgenic C57BL6/J mouse alzheimer's disease model at 50.2 MBq, iv after 5 to 30 mins by micro PET examination relative to control; assay type: functional, organism-based; settings: 50.2 M, tested as the 11C-labelled form; summary of the method: as §3
Mus musculus [15] = assay: Binding affinity to amyloid beta in iv dosed telencephalon region in APP/PS1 transgenic C57BL6/J mouse alzheimer's disease model after 5 to 30 mins by micro PET examination relative to control; assay type: functional, organism-based; summary of the method: as §3
Mus musculus [16] = assay: Binding affinity to amyloid beta in cerebellum region in APP/PS1 transgenic C57BL6/J mouse alzheimer's disease model at 50.2 MBq, iv after 5 to 30 mins by MRI examination relative to control; assay type: functional, organism-based; settings: 50.2 M, tested as the 11C-labelled form; summary of the method: as §3
Brain [17] = assay: Ratio of drug uptake in Balb-C mouse brain after 5 mins to drug uptake in Balb-C mouse brain after 30 mins; assay type: ADME, tissue-based; settings: in vivo; summary of the method: as §2
Mus musculus [18] = assay: Binding affinity to amyloid beta in cerebellum region in APP/PS1 transgenic C57BL6/J mouse alzheimer's disease model at 50.2 MBq, iv after 5 to 30 mins by autoradiography analysis relative to control; assay type: functional, organism-based; settings: 50.2 M, tested as the 11C-labelled form; summary of the method: as §3
Mus musculus [19] = assay: Binding affinity to amyloid beta in telencephalon region in APP/PS1 transgenic C57BL6/J mouse alzheimer's disease model at 50.2 MBq, iv after 5 to 30 mins by MRI examination relative to control; assay type: functional, organism-based; settings: 50.2 M, tested as the 11C-labelled form; summary of the method: as §3
[20] = tested as the 11C-labelled form

T1 sequence (P05067 whole entry): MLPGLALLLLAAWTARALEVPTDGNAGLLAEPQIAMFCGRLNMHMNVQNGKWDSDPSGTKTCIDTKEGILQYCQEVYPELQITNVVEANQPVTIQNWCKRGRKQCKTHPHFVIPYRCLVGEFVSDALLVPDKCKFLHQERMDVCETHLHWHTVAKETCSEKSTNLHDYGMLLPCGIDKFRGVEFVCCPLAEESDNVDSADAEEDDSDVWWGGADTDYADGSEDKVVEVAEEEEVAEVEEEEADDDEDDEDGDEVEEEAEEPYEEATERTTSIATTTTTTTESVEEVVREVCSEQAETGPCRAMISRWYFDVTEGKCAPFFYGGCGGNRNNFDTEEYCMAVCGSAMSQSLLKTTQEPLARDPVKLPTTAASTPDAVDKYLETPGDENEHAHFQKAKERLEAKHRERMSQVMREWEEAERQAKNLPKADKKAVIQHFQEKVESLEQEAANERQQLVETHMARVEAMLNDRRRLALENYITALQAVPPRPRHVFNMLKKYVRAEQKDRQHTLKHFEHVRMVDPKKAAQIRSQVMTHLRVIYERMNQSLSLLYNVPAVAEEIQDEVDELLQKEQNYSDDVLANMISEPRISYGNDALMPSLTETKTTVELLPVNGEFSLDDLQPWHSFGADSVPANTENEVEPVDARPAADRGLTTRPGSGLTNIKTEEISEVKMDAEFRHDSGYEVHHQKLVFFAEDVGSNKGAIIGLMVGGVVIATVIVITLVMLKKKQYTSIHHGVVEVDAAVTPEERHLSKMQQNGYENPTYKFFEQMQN

Row | Structure (SMILES) | inhibition [1] | inhibition [2] | logD [8] | Drug uptake (Brain [9]) | Drug uptake (Brain [10]) | further results
1 | Oc1ccc2c(c1)sc1nc(-c3ccc(N4CCCC4)cc3)cn12 | 91% | 91% |  |  |  | 
2 | COc1ccc2c(c1)sc1nc(-c3ccc(N[11CH3])cc3)cn12 |  |  |  |  |  | remaining at 10 min [3]: 15%; remaining at 10 min [4]: 95%; Drug uptake (Brain [5]): Active; remaining at 0.5 h [6]: 91%; remaining at 0.5 h [7]: 7%
3 | COc1ccc2c(c1)sc1nc(-c3ccc(N(C)C)cc3)cn12 | 89% | 91% | 1.9 | 0.7 % ID/g | 1.9 % ID/g | 
4 | COc1ccc2c(c1)sc1nc(-c3ccc(N4CCCC4)cc3)cn12 | 91% | 82% | 1.9 | 0.7 % ID/g | 1.9 % ID/g | 
5 | CNc1ccc(-c2cn3c(n2)sc2cc(OC)ccc23)cc1 | 95% | 97% | 1.7 | 0.7 % ID/g |  | Activity (Mus musculus [11]): Active; Activity (Mus musculus [12]; [20]): Active; Ki [1]: 3.5 nM; Ki [2]: 5.8 nM; Activity (Mus musculus [13]): Active; Activity (Mus musculus [14]): inactive; Activity (Mus musculus [15]; [20]): Active; Activity (Mus musculus [16]): inactive; Ratio (Brain [17]): 9.1; Activity (Mus musculus [18]): inactive; Activity (Mus musculus [19]): Active
6 | COc1ccc2c(c1)sc1nc(-c3ccc(N)cc3)cn12 | 57% | 74% |  |  |  | 
7 | CN(C)c1ccc(-c2cn3c(n2)sc2cc(O)ccc23)cc1 | 85% | 86% |  |  |  | 
8 | Nc1ccc(-c2cn3c(n2)sc2cc(O)ccc23)cc1 | 48% | 48% |  |  |  | 
9 | CCN(CC)c1ccc(-c2cn3c(n2)sc2cc(OC)ccc23)cc1 | 79% | 91% | 2.2 | 0.7 % ID/g | 1.9 % ID/g | 
10 | CNc1ccc(-c2nc3ccc(O)cc3s2)cc1 | 88% | 83% |  |  |  | Activity (Mus musculus [12]; tested as the 3H-labelled form): Active; Activity (Mus musculus [15]; tested as the 3H-labelled form): Active
11 | CCN(CC)c1ccc(-c2cn3c(n2)sc2cc(O)ccc23)cc1 | 79% | 91% |  |  |  | 
12 | COc1ccc2c(c1)sc1nc(-c3ccc(NC(C)=O)cc3)cn12 | 44% | 64% |  |  |  | 
13 | CNc1ccc(-c2cn3c(n2)sc2cc(O)ccc23)cc1 | 46% | 73% | 1.2 | 0.7 % ID/g | 1.9 % ID/g | 
